# Source: ChEMBL document CHEMBL2062453, “Lead optimization through VLAK protocol: new annelated pyrrolo-pyrimidine derivatives as antitumor agents” (2012)
# Tests used:
# Type in all cases: functional
# SW-620 = assay: Cytotoxicity against human SW620 cells assessed as cell growth at 10 uM after 48 hrs by SRB assay relative to control; settings: SW-620, 48 h, read-out: Activity
# How it was run: (§1)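 NCI single-dose primary screen across about 60 human tumour lines. Each line was inoculated and preincubated on microtiter plates, then exposed to one concentration of agent for 48 h. Growth is reported as percent growth (G%) of treated cells versus untreated control cells.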
# MDA-MB-468 = assay: Cytotoxicity against human MDA-MB-468 cells assessed as cell growth at 10 uM after 48 hrs by SRB assay relative to control; settings: MDA-MB-468, 48 h, read-out: Activity
# KM12 = assay: Cytotoxicity against human KM12 cells assessed as cell growth at 10 uM after 48 hrs by SRB assay relative to control; settings: KM12, 48 h, read-out: Activity
# How it was run: (§2)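 NCI primary screen of about 60 human tumour lines. Cells inoculated and preincubated, then a single test concentration added and cultures incubated 48 h. Result given as percent growth (G%) of treated versus untreated control cells.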
# UACC-257 = assay: Cytotoxicity against human UACC257 cells assessed as cell growth at 10 uM after 48 hrs by SRB assay relative to control; settings: UACC-257, 48 h, read-out: Activity; how it was run: as §1
# A549 = assay: Cytotoxicity against human A549 cells assessed as cell growth at 10 uM after 48 hrs by SRB assay relative to control; settings: A549, 48 h, read-out: Activity; how it was run: as §2
# EKVX = assay: Cytotoxicity against human EKVX cells assessed as cell growth at 10 uM after 48 hrs by SRB assay relative to control; settings: read-out: Activity; how it was run: as §2
# MDA-MB-231 = assay: Cytotoxicity against human MDA-MB-231 cells assessed as cell growth at 10 uM after 48 hrs by SRB assay relative to control; settings: MDA-MB-231, 48 h, read-out: Activity; how it was run: as §2
# SN12C = assay: Cytotoxicity against human SN12C cells assessed as cell growth at 10 uM after 48 hrs by SRB assay relative to control; settings: read-out: Activity
# MDA-MB-435 = assay: Cytotoxicity against human MDA-MB-435 cells assessed as cell growth at 10 uM after 48 hrs by SRB assay relative to control; settings: MDA-MB-435, 48 h, read-out: Activity
# LOX IMVI = assay: Cytotoxicity against human LOXIMVI cells assessed as cell growth at 10 uM after 48 hrs by SRB assay relative to control; settings: read-out: Activity; how it was run: as §2
# UACC-62 = assay: Cytotoxicity against human UACC62 cells assessed as cell growth at 10 uM after 48 hrs by SRB assay relative to control; settings: UACC-62, 48 h, read-out: Activity; how it was run: as §1
# MOLT-4 = assay: Cytotoxicity against human MOLT4 cells assessed as cell growth at 10 uM after 48 hrs by SRB assay relative to control; settings: MOLT-4, 48 h, read-out: Activity
# HCT-116 = assay: Cytotoxicity against human HCT116 cells assessed as cell growth at 10 uM after 48 hrs by SRB assay relative to control; settings: HCT-116, 48 h, read-out: Activity; how it was run: as §2
# OVCAR-5 = assay: Cytotoxicity against human OVCAR5 cells assessed as cell growth at 10 uM after 48 hrs by SRB assay relative to control; settings: OVCAR-5, 48 h, read-out: Activity
# HL-60(TB) = assay: Cytotoxicity against human HL-60(TB) cells assessed as cell growth at 10 uM after 48 hrs by SRB assay relative to control; settings: HL-60, 48 h, read-out: Activity
# SF-295 = assay: Cytotoxicity against human SF295 cells assessed as cell growth at 10 uM after 48 hrs by SRB assay relative to control; settings: SF-295, 48 h, read-out: Activity
# NCI-H322M = assay: Cytotoxicity against human NCI-H322M cells assessed as cell growth at 10 uM after 48 hrs by SRB assay relative to control; settings: read-out: Activity
# Hs-578T = assay: Cytotoxicity against human Hs578T cells assessed as cell growth at 10 uM after 48 hrs by SRB assay relative to control; settings: read-out: Activity; how it was run: as §2
# SK-MEL-2 = assay: Cytotoxicity against human SK-MEL-2 cells assessed as cell growth at 10 uM after 48 hrs by SRB assay relative to control; settings: SK-MEL-2, 48 h, read-out: Activity
# OVCAR-8 = assay: Cytotoxicity against human OVCAR8 cells assessed as cell growth at 10 uM after 48 hrs by SRB assay relative to control; settings: OVCAR-8, 48 h, read-out: Activity
# NCI-H460 = assay: Cytotoxicity against human NCI-H460 cells assessed as cell growth at 10 uM after 48 hrs by SRB assay relative to control; settings: NCI-H460, 48 h, read-out: Activity
# CAKI-1 = assay: Cytotoxicity against human Caki1 cells assessed as cell growth at 10 uM after 48 hrs by SRB assay relative to control; settings: CAKI-1, 48 h, read-out: Activity; how it was run: as §2
# U-251 = assay: Cytotoxicity against human U251 cells assessed as cell growth at 10 uM after 48 hrs by SRB assay relative to control; settings: U-251, 48 h, read-out: Activity; how it was run: as §1
# SNB-19 = assay: Cytotoxicity against human SNB19 cells assessed as cell growth at 10 uM after 48 hrs by SRB assay relative to control; settings: SNB-19, 48 h, read-out: Activity
# MCF7 = assay: Cytotoxicity against human MCF7 cells assessed as cell growth at 10 uM after 48 hrs by SRB assay relative to control; settings: MCF7, 48 h, read-out: Activity; how it was run: as §2
# ACHN = assay: Cytotoxicity against human ACHN cells assessed as cell growth at 10 uM after 48 hrs by SRB assay relative to control; settings: read-out: Activity; how it was run: as §2
# BT-549 = assay: Cytotoxicity against human BT549 cells assessed as cell growth at 10 uM after 48 hrs by SRB assay relative to control; settings: BT-549, 48 h, read-out: Activity; how it was run: as §2
# CCRF-CEM = assay: Cytotoxicity against human CCRF-CEM cells assessed as cell growth at 10 uM after 48 hrs by SRB assay relative to control; settings: read-out: Activity; how it was run: as §2
# SNB-75 = assay: Cytotoxicity against human SNB75 cells assessed as cell growth at 10 uM after 48 hrs by SRB assay relative to control; settings: SNB-75, 48 h, read-out: Activity
# SK-MEL-5 = assay: Cytotoxicity against human SK-MEL-5 cells assessed as cell growth at 10 uM after 48 hrs by SRB assay relative to control; settings: SK-MEL-5, 48 h, read-out: Activity
# T47D = assay: Cytotoxicity against human T47D cells assessed as cell growth at 10 uM after 48 hrs by SRB assay relative to control; settings: read-out: Activity; how it was run: as §1
# DU-145 = assay: Cytotoxicity against human DU145 cells assessed as cell growth at 10 uM after 48 hrs by SRB assay relative to control; settings: DU-145, 48 h, read-out: Activity; how it was run: as §2
# M14 = assay: Cytotoxicity against human M14 cells assessed as cell growth at 10 uM after 48 hrs by SRB assay relative to control; settings: M14, 48 h, read-out: Activity; how it was run: as §2
Structure (SMILES),growth at 10 µM (SW-620) [%],growth at 10 µM (MDA-MB-468) [%],growth at 10 µM (KM12) [%],growth at 10 µM (UACC-257) [%],growth at 10 µM (A549) [%],growth at 10 µM (EKVX) [%],growth at 10 µM (MDA-MB-231) [%],growth at 10 µM (SN12C) [%],growth at 10 µM (MDA-MB-435) [%],growth at 10 µM (LOX IMVI) [%],growth at 10 µM (UACC-62) [%],growth at 10 µM (MOLT-4) [%],growth at 10 µM (HCT-116) [%],growth at 10 µM (OVCAR-5) [%],growth at 10 µM (HL-60(TB)) [%],growth at 10 µM (SF-295) [%],growth at 10 µM (NCI-H322M) [%],growth at 10 µM (Hs-578T) [%],growth at 10 µM (SK-MEL-2) [%],growth at 10 µM (OVCAR-8) [%],further results
CSC1=Nc2c(c(C)c(C)n2CCCC(=O)O)C2=NC(=O)CN12,110,97,112,120,117,105,100,115,119,93,111,103,111,117,95,122,112,114,111,111,growth at 10 µM (NCI-H460): 105%; growth at 10 µM (CAKI-1): 112%; growth at 10 µM (U-251): 107%; growth at 10 µM (SNB-19): 107%; growth at 10 µM (MCF7): 95%; growth at 10 µM (ACHN): 108%; growth at 10 µM (BT-549): 105%; growth at 10 µM (CCRF-CEM): 105%; growth at 10 µM (SNB-75): 111%; growth at 10 µM (SK-MEL-5): 101%; growth at 10 µM (T47D): 103%; growth at 10 µM (DU-145): 118%; growth at 10 µM (M14): 110%
CCOC(=O)CCCn1c2c(c(C)c1-c1ccccc1)C1=NC(=O)CN1C(SC)=N2,110,87,96,113,108,97,130,127,111,93,95,77,112,111,90,98,108,112,114,99,growth at 10 µM (NCI-H460): 94%; growth at 10 µM (CAKI-1): 100%; growth at 10 µM (U-251): 102%; growth at 10 µM (SNB-19): 106%; growth at 10 µM (MCF7): 84%; growth at 10 µM (ACHN): 112%; growth at 10 µM (BT-549): 107%; growth at 10 µM (CCRF-CEM): 71%; growth at 10 µM (SNB-75): 80%; growth at 10 µM (SK-MEL-5): 78%; growth at 10 µM (T47D): 88%; growth at 10 µM (DU-145): 109%; growth at 10 µM (M14): 107%
CSC1=Nc2c(c(C)c(-c3ccccc3)n2CCCC(=O)O)C2=NC(=O)CN12,94,90,100,99,101,95,107,105,107,77,95,87,96,98,83,105,131,106,117,98,growth at 10 µM (NCI-H460): 102%; growth at 10 µM (CAKI-1): 70%; growth at 10 µM (U-251): 90%; growth at 10 µM (SNB-19): 104%; growth at 10 µM (MCF7): 94%; growth at 10 µM (ACHN): 89%; growth at 10 µM (BT-549): 94%; growth at 10 µM (CCRF-CEM): 102%; growth at 10 µM (SNB-75): 83%; growth at 10 µM (SK-MEL-5): 97%; growth at 10 µM (T47D): 106%; growth at 10 µM (DU-145): 116%; growth at 10 µM (M14): 104%
COC(=O)C(Cc1cnc[nH]1)NC(=O)CCCn1c(C)c(C)c2c1N=C(SC)N1CC(=O)N=C21 (configuration not stated),98,96,106,107,98,95,112,107,102,92,109,98,100,106,92,112,105,107,105,103,growth at 10 µM (NCI-H460): 99%; growth at 10 µM (CAKI-1): 102%; growth at 10 µM (U-251): 96%; growth at 10 µM (SNB-19): 94%; growth at 10 µM (MCF7): 92%; growth at 10 µM (ACHN): 113%; growth at 10 µM (BT-549): 107%; growth at 10 µM (CCRF-CEM): 105%; growth at 10 µM (SNB-75): 79%; growth at 10 µM (SK-MEL-5): 98%; growth at 10 µM (T47D): 104%; growth at 10 µM (DU-145): 113%; growth at 10 µM (M14): 106%
